Consider seven molecules from ChEMBL document CHEMBL1147128, “Development of molecular probes for second-site screening and design of protein tyrosine phosphatase inhibitors” (J Med Chem, 2007).

In assay [1] the target is T1, Tyrosine-protein phosphatase non-receptor type 7 (Homo sapiens, UniProt P35236).
T1 sequence (P35236 whole entry): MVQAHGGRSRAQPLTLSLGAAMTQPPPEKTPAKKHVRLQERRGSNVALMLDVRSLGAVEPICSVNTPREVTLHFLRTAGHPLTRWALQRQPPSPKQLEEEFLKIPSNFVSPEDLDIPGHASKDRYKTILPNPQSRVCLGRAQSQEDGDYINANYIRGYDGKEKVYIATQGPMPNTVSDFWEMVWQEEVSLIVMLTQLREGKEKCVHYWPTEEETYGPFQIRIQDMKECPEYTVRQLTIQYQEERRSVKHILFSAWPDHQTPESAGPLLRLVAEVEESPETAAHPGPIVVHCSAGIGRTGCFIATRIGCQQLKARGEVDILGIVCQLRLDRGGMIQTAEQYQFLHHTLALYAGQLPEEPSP
Description: Inhibition of HePTP. The gist of the method: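 pNPP was held at its Km of 2.5 mM for HePTP. Assay at 30°C in 0.15 M Bis-Tris pH 6.0 (ionic strength 150 mM, NaCl), 1.0 mM DTT, 5% DMSO final. Compound (0.0128–1000 μM) and enzyme were preincubated 10 min at RT, then reacted 20 min with substrate. NaOH quench, A405 minus the no-enzyme blank. IC50 fit to Vi/V0 = IC50/(IC50+[I]).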

Assay [2] addresses Dual specificity protein phosphatase 3 (Homo sapiens, UniProt P51452). Description: Inhibition of VHR. The gist of the method:
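VHR was assayed with pNPP at its Km of 1.5 mM, at 30°C in 0.15 M Bis-Tris pH 6.0 (150 mM ionic strength, NaCl), 1.0 mM DTT, 5% DMSO final. Eight compound concentrations from 0.0128 to 1000 μM were preincubated 10 min at RT, then reacted 20 min. NaOH quench, read at 405 nm with the enzyme-free blank corrected. IC50 from Vi/V0 = IC50/(IC50+[I]).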

Assay [3] has as its target T2, Receptor-type tyrosine-protein phosphatase C (Homo sapiens, UniProt P08575).
T2 sequence (P08575 whole entry): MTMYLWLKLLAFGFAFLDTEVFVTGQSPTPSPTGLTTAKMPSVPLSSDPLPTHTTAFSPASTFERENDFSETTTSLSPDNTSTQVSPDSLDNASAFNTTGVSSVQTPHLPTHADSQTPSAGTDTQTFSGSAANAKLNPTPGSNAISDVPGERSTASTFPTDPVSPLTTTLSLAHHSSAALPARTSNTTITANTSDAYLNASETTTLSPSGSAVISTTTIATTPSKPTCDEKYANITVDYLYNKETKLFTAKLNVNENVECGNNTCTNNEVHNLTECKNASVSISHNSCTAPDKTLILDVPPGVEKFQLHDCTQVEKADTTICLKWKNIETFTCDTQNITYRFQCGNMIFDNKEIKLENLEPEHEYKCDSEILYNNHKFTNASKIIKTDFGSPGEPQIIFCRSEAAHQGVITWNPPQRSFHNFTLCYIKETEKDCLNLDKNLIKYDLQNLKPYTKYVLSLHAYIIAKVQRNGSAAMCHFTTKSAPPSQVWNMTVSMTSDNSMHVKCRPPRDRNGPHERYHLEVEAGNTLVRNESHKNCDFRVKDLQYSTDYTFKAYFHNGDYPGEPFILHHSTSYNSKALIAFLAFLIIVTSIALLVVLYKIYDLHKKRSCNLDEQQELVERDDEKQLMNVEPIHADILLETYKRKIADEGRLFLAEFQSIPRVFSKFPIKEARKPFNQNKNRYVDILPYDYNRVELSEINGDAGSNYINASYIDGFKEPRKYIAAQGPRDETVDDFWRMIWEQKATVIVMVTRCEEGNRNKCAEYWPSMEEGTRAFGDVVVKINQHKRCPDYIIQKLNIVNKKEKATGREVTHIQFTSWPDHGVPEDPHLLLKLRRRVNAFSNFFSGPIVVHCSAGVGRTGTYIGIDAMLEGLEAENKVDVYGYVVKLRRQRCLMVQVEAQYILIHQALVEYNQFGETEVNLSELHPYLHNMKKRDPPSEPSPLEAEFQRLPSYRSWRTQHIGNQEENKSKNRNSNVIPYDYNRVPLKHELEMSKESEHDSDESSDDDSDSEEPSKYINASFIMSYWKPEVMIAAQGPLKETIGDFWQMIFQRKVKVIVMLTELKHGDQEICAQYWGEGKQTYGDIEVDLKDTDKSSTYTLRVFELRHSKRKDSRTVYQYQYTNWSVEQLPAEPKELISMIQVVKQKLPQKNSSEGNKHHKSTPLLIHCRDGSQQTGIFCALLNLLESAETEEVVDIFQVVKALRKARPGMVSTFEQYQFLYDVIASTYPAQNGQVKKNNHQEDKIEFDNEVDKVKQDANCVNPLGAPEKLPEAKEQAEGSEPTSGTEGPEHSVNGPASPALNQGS
Description: Inhibition of CD45. The gist of the method: (§1)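 Hydrolysis of pNPP at its Km (1 mM) was measured at 30°C in 0.15 M Bis-Tris pH 6.0, ionic strength 150 mM with NaCl, 1.0 mM DTT, 5% DMSO final. Enzyme and compound (0.0128–1000 μM, 5-fold steps) were preincubated 10 min at room temperature, then reacted 20 min. The reaction was quenched with 1 M NaOH and read at 405 nm, with the no-enzyme background subtracted. IC50 came from the fit Vi/V0 = IC50/(IC50+[I]).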

Assay [4] is described as follows: Inhibition of Yersinia pestis YopH expressed in Escherichia coli. The procedure, abridged:
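GST-YopH was purified on glutathione-Sepharose and dialysed into 30 mM Tris, 150 mM NaCl, then with 1 mM DTT. Assayed with pNPP at Km (1 mM), 30°C, 0.15 M Bis-Tris pH 6.0, 1.0 mM DTT, 5% DMSO final. Compound (0.0128–1000 μM) was preincubated 10 min at RT, then reacted 20 min. NaOH quench, A405 with the no-enzyme blank subtracted, IC50 by the hyperbolic fit.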

Assay [5] concerns the target T3, Tyrosine-protein phosphatase non-receptor type 1 (Homo sapiens, UniProt P18031).
T3 sequence (P18031 whole entry): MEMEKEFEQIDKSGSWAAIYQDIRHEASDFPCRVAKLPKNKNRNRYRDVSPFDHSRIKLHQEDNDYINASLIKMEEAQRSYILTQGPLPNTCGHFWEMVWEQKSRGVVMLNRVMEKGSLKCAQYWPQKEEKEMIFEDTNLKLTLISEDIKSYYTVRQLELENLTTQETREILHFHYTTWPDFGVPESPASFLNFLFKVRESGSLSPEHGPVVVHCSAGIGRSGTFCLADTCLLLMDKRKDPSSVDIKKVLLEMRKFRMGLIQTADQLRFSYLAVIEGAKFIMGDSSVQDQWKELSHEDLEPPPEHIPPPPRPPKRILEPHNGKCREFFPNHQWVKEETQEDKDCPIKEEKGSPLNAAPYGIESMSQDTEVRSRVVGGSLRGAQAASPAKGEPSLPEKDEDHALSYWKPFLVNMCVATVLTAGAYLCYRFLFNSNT
Description: Inhibition of PTP1B. The gist of the method: as §1

For assay [6], the target named is T4, Tyrosine-protein phosphatase non-receptor type 2 (Homo sapiens, UniProt P17706).
T4 sequence (P17706 whole entry): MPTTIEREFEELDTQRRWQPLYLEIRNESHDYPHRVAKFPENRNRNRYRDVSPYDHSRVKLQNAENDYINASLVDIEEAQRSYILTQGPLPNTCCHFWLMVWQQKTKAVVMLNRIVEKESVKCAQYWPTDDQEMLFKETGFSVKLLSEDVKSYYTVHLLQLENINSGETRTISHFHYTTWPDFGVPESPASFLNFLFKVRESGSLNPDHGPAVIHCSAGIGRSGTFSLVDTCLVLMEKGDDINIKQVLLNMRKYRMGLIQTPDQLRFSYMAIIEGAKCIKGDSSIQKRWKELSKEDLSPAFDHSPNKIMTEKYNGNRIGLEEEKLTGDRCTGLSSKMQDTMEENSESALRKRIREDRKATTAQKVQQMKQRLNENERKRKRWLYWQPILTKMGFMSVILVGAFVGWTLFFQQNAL
Description: Inhibition of TCPTP. The procedure, abridged: as §1

The term IC50 denotes the concentration that inhibits the measured activity by half. High values mean weaker potency, low ones greater potency.

Chain of Dual specificity protein phosphatase 3 (P51452 whole entry): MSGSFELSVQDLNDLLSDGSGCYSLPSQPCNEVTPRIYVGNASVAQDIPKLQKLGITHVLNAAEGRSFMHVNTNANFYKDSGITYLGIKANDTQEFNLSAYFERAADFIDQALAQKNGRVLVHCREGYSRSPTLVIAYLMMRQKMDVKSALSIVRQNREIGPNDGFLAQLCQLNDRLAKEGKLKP

On to `CC1(C)CC(NC(=O)/C=C/c2ccc(-c3cccc([N+](=O)[O-])c3)o2)CC(C)(C)N1[O]`, for which the half-inhibitory concentration (IC50) in assay [1] was 211 µM; in assay [2] it was 200 µM; in assay [3], more than 1000 µM; in assay [4], 46 µM; in assay [5] it was 1000 µM; in assay [6] it was 260 µM.
Take `CC1(C)CC(NC(=O)/C=C/c2ccc(-c3ccc(O)c(C(=O)O)c3)o2)CC(C)(C)N1[O]`: the IC50 in assay [1] is 7.5 µM; in assay [2] it was 12 µM; in assay [3], 14 µM; in assay [4] it was 3 µM; in assay [5], 24 µM; in assay [6] it was 14 µM.
With `CC1(C)CC(NC(=O)/C=C/c2ccc(-c3ccc([N+](=O)[O-])cc3)o2)CC(C)(C)N1[O]`, the IC50 in assay [1] is more than 1000 µM; in assay [2] it was 1000 µM; in assay [3] it was more than 1000 µM; in assay [4] it was 47 µM; in assay [5], more than 1000 µM; in assay [6], more than 1000 µM.
Take `COC(=O)c1cc(-c2ccc(CNC3CC(C)(C)N([O])C(C)(C)C3)o2)ccc1O`: the IC50 was more than 1000 µM in assay [1]; 850 µM in assay [2]; more than 1000 µM in assay [3]; more than 1000 µM in assay [4]; more than 1000 µM in assay [5]; more than 1000 µM in assay [6].
As for `COC(=O)c1cc(NC(=O)CCCC(=O)NC2CC(C)(C)N([O])C(C)(C)C2)ccc1O`, the IC50 in assay [1], in assay [2], in assay [3], in assay [4], in assay [5] and in assay [6] was more than 1000 µM in each case.
Take `CC1(C)CC(NCc2ccc(-c3ccc(O)c(C(=O)O)c3)o2)CC(C)(C)N1[O]`: the concentration for half-maximal inhibition (IC50) in assay [1] was more than 1000 µM; in assay [2] it was 241 µM; in assay [3], more than 1000 µM; in assay [4] it was 50 µM; in assay [5], more than 1000 µM; in assay [6] it was 685 µM.
Turning to `CC1(C)CC(NC(=O)CCCC(=O)Nc2ccc(O)c(C(=O)O)c2)CC(C)(C)N1[O]`, the IC50 in assay [1] was more than 1000 µM; in assay [2], 1000 µM; in assay [3], more than 1000 µM; in assay [4] it was 336 µM; in assay [5] it was more than 1000 µM; in assay [6], more than 1000 µM.
